As usually defined, the IC50 is the concentration at which inhibition is half-maximal.

SMILES strings stand for the structures.

Data on two molecules can be found in publication PMC12394899 (RSC Medicinal Chemistry, 2025).

One assay relates to MDA-MB-231 cells. The experiment in a line: MTT assay, MDA-MB-231. The assay is classed as cell-based. Conditions: Homo sapiens, MDA-MB-231, 48 h, read-out: MTT IC50. A digest of the protocol:
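TNBC cells maintained in DMEM with 10% FBS at 37 °C, 5% CO2. About 10 000 cells/well seeded and exposed to test compound at 0.5–80 μM for 48 h, with 0.1% DMSO medium as control. MTT (1 mg mL−1) added for 4 h at 37 °C. Formazan dissolved in DMSO for 30 min at room temperature. Absorbance read at 540 nm.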
(Tetrazolium dyes change colour on reduction, which living cells bring about.)

In assay [1] the target is T1, rat α2,3-O-sialyltransferase ST3GAL1 (Rattus norvegicus, UniProt Q6H8N0).
T1 sequence (Q6H8N0 1-340): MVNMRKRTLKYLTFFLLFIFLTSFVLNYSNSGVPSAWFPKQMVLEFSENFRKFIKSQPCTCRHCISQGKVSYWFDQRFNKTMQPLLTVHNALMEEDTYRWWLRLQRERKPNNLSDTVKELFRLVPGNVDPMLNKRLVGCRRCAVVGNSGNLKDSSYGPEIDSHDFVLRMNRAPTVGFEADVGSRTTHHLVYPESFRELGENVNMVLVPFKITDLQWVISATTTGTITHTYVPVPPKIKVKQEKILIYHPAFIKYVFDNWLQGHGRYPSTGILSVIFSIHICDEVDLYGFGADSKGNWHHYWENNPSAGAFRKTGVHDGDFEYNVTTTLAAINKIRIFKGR
Conditions: cited from earlier work.

As for `c1ccc2c(Cc3c[nH]c4ccccc34)c[nH]c2c1` [3,3′-DIM, 3,3′-diindolylmethane], in the assay on MDA-MB-231 cells, the IC50 lay in the range of 40 to 80 µM.
As to `C[C@H](CCC(=O)O)[C@H]1CC[C@H]2[C@@H]3CC[C@@H]4C[C@H](O)CC[C@]4(C)[C@H]3CC[C@]12C` [LCA, Lithocholic acid], in assay [1], the “ST3GAL1 % Inhibition at 500 μM” value is given as 53%.
